Measured values published in ChEMBL document CHEMBL1152954, “Discovery, characterization and comparison of inhibitors of Bacillus anthracis and Staphylococcus aureus replicative DNA helicases” (Bioorg Med Chem, 2009).
≈ marks a conversion by molar mass, not a printed value. Calls of active or inactive are those of the source. The rule behind the calls is not given here.

Assays:
Bacillus anthracis [1] = test: Antibacterial activity against permeabilized polA-deficient Bacillus anthracis Sterne assessed as inhibition of DNA replication by cell based assay; type: functional, organism-based
Procedure, shortened: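 ATP-dependent DNA replication measured in permeabilized ΔpolA B. anthracis Sterne cells by a modified Brown et al. method, testing whether compounds block an intact replisome.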

Bacillus anthracis [2] = test: Antibacterial activity against Bacillus anthracis Sterne by broth microdilution method; type: functional
Staphylococcus aureus [3] = test: Antibacterial activity against Staphylococcus aureus Smith by broth microdilution method; type: functional
HeLa = test: Cytotoxicity against human HeLa cells by MTT assay; type: cell-based
DnaC helicase = target: T1, DnaC helicase (Staphylococcus aureus, UniProt Q9AQH7); test: Inhibition of Staphylococcus aureus Smith DNA helicase DnaC assessed as strand unwinding after 30 mins by FRET assay
T1 sequence (Q9AQH7 whole entry): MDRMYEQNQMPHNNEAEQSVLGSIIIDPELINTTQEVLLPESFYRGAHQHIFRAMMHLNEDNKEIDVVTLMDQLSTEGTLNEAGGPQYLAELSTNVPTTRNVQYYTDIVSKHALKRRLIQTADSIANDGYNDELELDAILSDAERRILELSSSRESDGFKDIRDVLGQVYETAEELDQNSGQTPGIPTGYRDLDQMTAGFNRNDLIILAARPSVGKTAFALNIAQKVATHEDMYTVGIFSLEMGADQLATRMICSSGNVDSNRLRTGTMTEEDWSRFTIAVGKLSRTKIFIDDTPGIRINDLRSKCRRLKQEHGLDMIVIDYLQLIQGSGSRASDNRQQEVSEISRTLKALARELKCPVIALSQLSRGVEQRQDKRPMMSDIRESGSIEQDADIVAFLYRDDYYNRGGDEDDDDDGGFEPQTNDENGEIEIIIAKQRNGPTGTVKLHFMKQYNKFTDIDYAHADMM

[4] = Inhibition of Bacillus subtilis DNA gyrase by gel mobility assay
Procedure, shortened: (§1)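 B. subtilis DNA gyrase activity measured by a published gel mobility assay; compounds tested up to 50 μM.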

[5] = Selectivity ratio of IC50 for Staphylococcus aureus Smith DNA helicase DnaC to IC50 for Bacillus anthracis DNA helicase DnaB
[6] = system: Geobacillus stearothermophilus; test: Antibacterial activity against Bacillus stearothermophilus ATCC 12980 by broth microdilution method; type: functional
Bacillus subtilis [7] = test: Antibacterial activity against Bacillus subtilis BD54 by broth microdilution method; type: functional
Staphylococcus aureus [8] = test: Antibacterial activity against Staphylococcus aureus ATCC 25923 by broth microdilution method; type: functional
Enterococcus faecalis [9] = test: Antibacterial activity against Enterococcus faecalis ATCC 29212 by broth microdilution method; type: functional
Enterococcus faecalis [10] = test: Antibacterial activity against vancomycin-resistant Enterococcus faecalis ATCC 51575 by broth microdilution method; type: functional
Priestia megaterium = test: Antibacterial activity against Bacillus megaterium ATCC 12872 by broth microdilution method; type: functional
Bacillus licheniformis = test: Antibacterial activity against Bacillus licheniformis ATCC 14580 by broth microdilution method; type: functional; settings: DSM 13=ATCC 14580
Bacillus thuringiensis = test: Antibacterial activity against Bacillus thuringiensis ATCC 10792 by broth microdilution method; type: functional
Bacillus cereus = test: Antibacterial activity against Bacillus cereus ATCC 4342 by broth microdilution method; type: functional
Bacillus anthracis [11] = test: Inhibition of single strand DNA-stimulated ATPase activity of Bacillus anthracis DNA helicase DnaB at 100 uM
Procedure, shortened: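 ssDNA-stimulated ATPase of B. anthracis helicase assayed with 100 μM inhibitor, 0.5 mM ATP and 200 pmole M13mp19 single-stranded DNA.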

Bacillus anthracis [12] = test: Inhibition of Bacillus anthracis DNA helicase DnaB by competitive inhibition assay in presence of ATP
Procedure, shortened: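 Helicase FRET unwinding kinetics with B. anthracis enzyme, varying both ATP (0.625, 1.25, 2.5 mM and higher) and inhibitor concentrations; analysed by Dixon plot (1/V vs [I]).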

Bacillus anthracis [13] = test: Inhibition of Bacillus anthracis DNA helicase DnaB by Lineweaver-Burke plot analysis in presence of DNA substrate
Procedure, shortened: (§2)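 FRET strand-unwinding assay with purified B. anthracis helicase, 6-FAM/BHQ1 annealed 60-mer duplex, pH 7.9 Tris, 2 mM MgCl2, 25 mM NaCl, 0.01% Triton X-100, 2.5 mM ATP, room temperature 30 min. Oligo substrate and inhibitor concentrations varied; Ki taken from a Dixon plot.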

[14] = Inhibition of Bacillus anthracis DNA helicase DnaB by Dixon plot analysis in presence of annealed oligonucleotide substrate; procedure, shortened: as §2
Bacillus subtilis [15] = test: Inhibition of Bacillus subtilis DNA gyrase up to 50 uM by gel mobility assay; procedure, shortened: as §1
Bacillus anthracis [16] = test: Antibacterial activity against Bacillus anthracis Sterne at 4 times MIC within 5.5 hrs; type: functional, organism-based
Staphylococcus aureus [17] = test: Antibacterial activity against methicillin-resistant Staphylococcus aureus isolate 1094 by broth microdilution method; type: functional
Escherichia coli [18] = test: Antibacterial activity against Escherichia coli 700 expressing […] gene by broth microdilution method; type: functional
Escherichia coli [19] = test: Antibacterial activity against TolC deficient Escherichia coli 701 by broth microdilution method; type: functional
Bacillus subtilis [20] = test: Inhibition of Bacillus subtilis class C DNA polymerase 3
Procedure, shortened: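 B. subtilis Pol IIIC polymerase assay in 96-well format on DNase-activated chromosomal DNA substrate, which needs no helicase function.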

SMILES | IC50 (Bacillus anthracis [1]) [µM] | MIC (Bacillus anthracis [2]) [µM] | MIC (Staphylococcus aureus [3]) [µM] | CC50 (HeLa) [µM] | IC50 (DnaC helicase) [µM] | other results
Cc1ccc(C)n1-c1ccc(C(=O)O)c(O)c1 | > 100 | 50 (≈ 11.6 µg/mL) | 50 (≈ 11.6 µg/mL) | > 100 |  | 
Cc1ccc(C)n1-c1ccc(SCC(=O)O)cc1 |  | > 100 | > 100 | > 100 | 4 | 
COc1cc(/C=C2\SC(=S)N(c3cccc(C(F)(F)F)c3)C2=O)cc(OC)c1O | 95 | > 100 | > 100 | > 100 | 4 | 
Cc1nc(-c2c[nH]c(C(=O)O)c2)cs1 | > 100 | > 100 | > 100 | > 100 | 12 | 
Oc1ccc(O)c(-c2ccc(-c3nnc(S)o3)o2)c1 | > 100 | 25 (≈ 6.91 µg/mL) | > 100 | 66 | > 100 | 
CCC1(C)Cc2ccccc2-c2[nH]c3nnc(S)n3c(=O)c21 (centres undefined) | 27 | 30 (≈ 9.37 µg/mL) | > 100 | 80 | > 100 | 
CO[C@@H]1[C@@H](OC(=O)c2ccc(C)[nH]2)[C@@H](O)[C@@H](Oc2ccc3c(O)c(NC(=O)c4c[nH]c(C(=O)Nc5c(O)c6ccc(O[C@H]7OC(C)(C)[C@H](OC)[C@@H](OC(=O)c8ccc(C)[nH]8)[C@H]7O)c(C)c6oc5=O)c4C)c(=O)oc3c2C)OC1(C)C [COUMERMYCIN] |  |  |  |  |  | IC50 [4]: < 1 µM
Cn1c(SCc2cc(=O)oc3cc(O)c(O)cc23)nc2ccccc21 | 100 | 55 (≈ 19.5 µg/mL) | 23 (≈ 8.15 µg/mL) | 35 | 15 | Ratio IC50 [5]: 2
COc1cc(/C=C2\SC(=S)N(c3ccc([N+](=O)[O-])cc3)C2=O)cc(OC)c1O |  | > 100 | > 100 | 11 | 0.7 | 
Cc1c(CCC(=O)O)c(=O)oc2c(C)c(OCc3ccc(Br)cc3F)ccc12 | 25 | 10 (≈ 4.49 µg/mL) | > 100 | > 100 | 180 | MIC [6]: 5.6 µg/mL (≈ 12.5 µM); MIC (Bacillus subtilis [7]): 4.2 µg/mL (≈ 9.35 µM); MIC (Staphylococcus aureus [8]): 11.2 µg/mL (≈ 24.9 µM); MIC (Enterococcus faecalis [9]): > 45 µg/mL; MIC (Enterococcus faecalis [10]): > 45 µg/mL; MIC (Priestia megaterium): > 45 µg/mL; MIC (Bacillus licheniformis): 2.8 µg/mL (≈ 6.23 µM); MIC (Bacillus thuringiensis): 2.8 µg/mL (≈ 6.23 µM); MIC (Bacillus cereus): 2.8 µg/mL (≈ 6.23 µM); Ratio IC50 [5]: 2; inhibition (Bacillus anthracis [11]): 16%; inhibition (Bacillus anthracis [12]): Active; inhibition (Bacillus anthracis [13]): Active; Ki [14]: 8 µM; inhibition (Bacillus subtilis [15]): inactive; Activity (Bacillus anthracis [16]): Active; MIC (Staphylococcus aureus [17]): > 45 µg/mL; MIC (Escherichia coli [18]): > 45 µg/mL; MIC (Escherichia coli [19]): > 45 µg/mL
COc1cc(C(=O)Nc2nc3ccc(S(=O)(=O)N4CCOCC4)cc3s2)cc(OC)c1OC | > 100 | > 100 | > 100 | 70 | 15 | inhibition (Bacillus subtilis [20]): inactive
COc1cc(/C=C2\SC(=S)N(c3cccc(Cl)c3)C2=O)cc(OC)c1O | 30 | > 100 | > 100 | > 100 | 3 | 
COc1ccc(Nc2nc(N)nc(-c3cc4ccccc4o3)n2)cc1 | > 100 | > 100 | > 100 | 4 | 21 | 
Cc1c(CCC(=O)O)c(=O)oc2c(C)c(OCc3cccc4ccccc34)ccc12 | 107 | 6 (≈ 2.41 µg/mL) | > 100 | 6 | 65 | MIC [6]: 5 µg/mL (≈ 12.4 µM); MIC (Bacillus subtilis [7]): 15.1 µg/mL (≈ 37.5 µM); MIC (Staphylococcus aureus [8]): 2.5 µg/mL (≈ 6.21 µM); MIC (Enterococcus faecalis [9]): > 40 µg/mL; MIC (Enterococcus faecalis [10]): > 40 µg/mL; MIC (Priestia megaterium): > 40 µg/mL; MIC (Bacillus licheniformis): 2.5 µg/mL (≈ 6.21 µM); MIC (Bacillus thuringiensis): 2.5 µg/mL (≈ 6.21 µM); MIC (Bacillus cereus): 2.5 µg/mL (≈ 6.21 µM); Ratio IC50 [5]: 2; inhibition (Bacillus subtilis [15]): inactive; MIC (Staphylococcus aureus [17]): 5 µg/mL (≈ 12.4 µM); MIC (Escherichia coli [18]): > 40 µg/mL; MIC (Escherichia coli [19]): > 40 µg/mL
CCOc1ccccc1C(=O)Nc1nc2ccc(S(N)(=O)=O)cc2s1 | > 100 | > 100 | > 100 | 10 | 56 | inhibition (Bacillus subtilis [20]): inactive
Nn1c(Cc2ccccc2F)nnc1SCc1cc(=O)oc2cc(O)c(O)cc12 | 100 | > 100 | > 100 | > 100 | 15 | Ratio IC50 [5]: 2
Cc1c(Cc2ccccc2)c(=O)oc2c(O)c(O)ccc12 | 10 | 20 (≈ 5.65 µg/mL) | 24 (≈ 6.78 µg/mL) | 10 | 42 | Ratio IC50 [5]: 2
COc1cc(/C=C2\SC(=S)N(c3ccc(Cl)cc3)C2=O)cc(OC)c1O | 73 | > 100 | > 100 | > 100 | 2 | 
Cc1noc(NS(=O)(=O)c2ccc(NC(=O)CSc3nnc(-c4ccccc4)c(-c4ccccc4)n3)cc2)c1C | 61 | 50 (≈ 28.6 µg/mL) | 75 (≈ 43 µg/mL) | 68 | 47 | MIC [6]: 57.3 µg/mL (≈ 100 µM); MIC (Bacillus subtilis [7]): > 60 µg/mL; MIC (Staphylococcus aureus [8]): 43 µg/mL (≈ 75.1 µM); MIC (Enterococcus faecalis [9]): > 60 µg/mL; MIC (Enterococcus faecalis [10]): > 60 µg/mL; MIC (Priestia megaterium): 57.3 µg/mL (≈ 100 µM); MIC (Bacillus licheniformis): 57.3 µg/mL (≈ 100 µM); MIC (Bacillus thuringiensis): 57.3 µg/mL (≈ 100 µM); MIC (Bacillus cereus): 57.3 µg/mL (≈ 100 µM); inhibition (Bacillus subtilis [15]): inactive; MIC (Staphylococcus aureus [17]): 57.3 µg/mL (≈ 100 µM); MIC (Escherichia coli [18]): > 60 µg/mL; MIC (Escherichia coli [19]): 28.7 µg/mL (≈ 50.1 µM)
